In the library only some 4.2% were active in any assay of this set; here they are far more common.
TAAR1 antag: human TAAR1 antagonism; Q96RJ0; inhibition, % at 3 µM; CHO RD-HGA16 TAAR1, Fluo-8 calcium fluorescence, antagonist; 1.5% of 360,000 active;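 active = inhibition above a per-plate cutoff, the mean inhibition of test compounds on that plate plus 3 SD, cut at about 49% in these data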;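 note: 0% = DMSO plus EC80 beta-PEA response and 100% = DMSO alone without agonist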
Target sequence (Q96RJ0 whole entry, looked up): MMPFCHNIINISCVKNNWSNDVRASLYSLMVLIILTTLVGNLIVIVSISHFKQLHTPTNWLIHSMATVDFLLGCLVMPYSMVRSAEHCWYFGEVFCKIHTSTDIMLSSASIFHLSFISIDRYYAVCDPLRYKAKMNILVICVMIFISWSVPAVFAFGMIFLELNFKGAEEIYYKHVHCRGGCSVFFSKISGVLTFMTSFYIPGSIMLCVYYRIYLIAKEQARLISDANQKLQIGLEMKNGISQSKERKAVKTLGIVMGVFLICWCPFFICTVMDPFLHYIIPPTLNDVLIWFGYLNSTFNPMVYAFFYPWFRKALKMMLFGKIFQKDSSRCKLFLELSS
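Material: RD-HGA16 CHO cells with stable hTAAR1 and Gα16; Dosing: single nominal final test compound concentration of 3 µM; Schedule: seeding 17-24 h prior, 75-min 37 °C, 30-min RT dye loading; Detection: kinetic Fluo-8 calcium fluorescence measurement; Measure: % inhibition from peak post-agonist over basal fluorescence ratio; Benchmarks: vehicle and agonist controls.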
TAAR1 agonist: human TAAR1 agonism; CHO RD-HGA16 TAAR1, Fluo-8 calcium fluorescence; vehicle wells 0%, saturating PEA agonist 100%; activation, % at 3 µM; 0.99% of 360,000 active; AID 624467;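 active = activation above the mean activation of all test compounds in the run plus 3 SD, cut at about 38% in these data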
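Test system: RD-HGA16 (CHO) cells co-expressing Gα16 and hTAAR1; dosing: one-point dosing at 3 µM (nominal); timing: 17-24 h seeding, 75 min 37 °C dye, 30 min RT; signal: kinetic Fluo-8 calcium fluorescence; read-out basis: % activation relative to PEA EC100 response; controls: DMSO and PEA EC100; replicates: n 1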
OX1R antag-1: blocks the human orexin 1 receptor. 0.43% of 330,000 active. O43613. CHO/OX1R cells, Fluo-8 calcium fluorescence, orexin A. inhibition, % at 5 µM;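 active = inhibition above its plate's threshold, mean inhibition of all tested compounds on the plate plus 3 SD, cut at about 37% in these data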;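 note: 0% = orexin A challenge wells and 100% = SB-334867-A antagonist wells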
GalR3 antag: blocks the human galanin receptor 3 | HEK293 GalR3-CNG cAMP membrane potential fluorescence; galR3 body fused to GalR1 C-terminus | O60755 | inhibition, % at 3 µM | 0.44% of 360,000 active;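 active = inhibition above the screen-wide average plus 3 SD, cut at about 13% in these data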;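 note: forskolin and galanin both at EC90 stimulate the cells; cAMP rise reported by CNG channel membrane potential dye signal; 0% = forskolin plus galanin with DMSO and 100% = forskolin alone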
Target sequence (O60755 1-299 limits assumed): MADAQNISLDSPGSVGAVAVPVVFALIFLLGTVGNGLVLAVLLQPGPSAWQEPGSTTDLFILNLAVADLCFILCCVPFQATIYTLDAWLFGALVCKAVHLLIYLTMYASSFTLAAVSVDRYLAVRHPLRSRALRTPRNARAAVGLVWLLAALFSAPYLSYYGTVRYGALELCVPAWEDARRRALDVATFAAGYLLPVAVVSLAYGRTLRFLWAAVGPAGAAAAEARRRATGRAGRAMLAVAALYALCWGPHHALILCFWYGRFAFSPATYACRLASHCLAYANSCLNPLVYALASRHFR
CHO parental Ca: counter-screen for OX1R antagonists: effect in parental CHO cells | parental CHO-K1, ATP-induced calcium, Fluo-8 fluorescence | inhibition, % at 5.6 µM | 0.63% of 330,000 active;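 active = inhibition above that plate's mean sample inhibition plus 3 SD, cut at about 26% in these data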;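 note: 0% = ATP-challenged DMSO wells and 100% = DMSO wells without ATP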
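Assay system – parental CHO cells · Reagent – ATP stimulus · Detection – intracellular calcium via Fluo-8 no-wash fluorescent dye · Evaluation – percent inhibition of ATP-evoked calcium rise, normalized to controls · Controls – ATP wells versus no-ATP DMSO wells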
OX1R antag-2: OX1R (human) antagonism | O43613 | OX1R-expressing cells, FRET antagonist read-out | inhibition, % at 6.6 µM | 1.8% of 330,000 active; in the data active = inhibition mostly above about 38%, no sharp cut-off; inactive = mostly below about 40%;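 note: 0% = agonist challenge alone and 100% = reference antagonist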
GalR3 antag conf: GalR3 (human) antagonism, confirmation | inhibition, % at 3 µM | shares compounds with GalR3 antag | AID 652245 | HEK293 GalR3 CNG cAMP biosensor, membrane potential fluorescence; galR3 fused to GalR1 carboxy tail; challenged with forskolin and galanin at EC90 | 59% of 1,600 active;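 active = inhibition above the primary screen's cutoff, the mean inhibition of all screened compounds plus 3 SD, cut at about 13% in these data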;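 note: 0% = forskolin plus galanin and 100% = forskolin alone with DMSO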
HEK-CNG parental: counter-screen for GalR3 antagonists: nonspecific agonists in parental HEK-CNG cells | AID 652268 | shares compounds with GalR3 antag | HEK293-CNG parental cells, cAMP membrane potential fluorescence; normalised: DMSO wells 0%, forskolin wells 100% | 10% of 1,600 active | activation, % at 3 µM; in the data active = activation above about 1.3%
Active calls of the source: *; x = not tested or not shown.

SMILES | TAAR1 antag | TAAR1 agonist | OX1R antag-1 | GalR3 antag | CHO parental Ca | OX1R antag-2 | GalR3 antag conf | HEK-CNG parental
CCOCCCNC(=O)C1CCC(CNS(=O)(=O)c2ccc(OC)cc2)CC1 (stereo not drawn) | -7 | 0 | 6 | 14* | -5 | 3 | 42* | 1.9*
Cc1ccc(S(=O)(=O)N2CCN(CCO)CC2)cc1-c1nnc2c3ccccc3c(C)nn12 | 7 | 15 | -25 | 30* | -4 | 6 | 43* | 2.9*
Cc1ccc(S(=O)(=O)N2CCN(C)CC2)cc1-c1nnc2c3ccccc3c(C)nn12 | 8 | 3 | -56 | 40* | -24 | 24 | 49* | 1
COc1ccc(N2CCN(C(=O)C3CCCN(S(=O)(=O)c4cccc5cccnc45)C3)CC2)cc1 (stereo not drawn) | 13 | 1 | -20 | 2 | -5 | 5 | x | x
O=[N+]([O-])c1cc(-c2csc(NCCc3nc4cc(C(F)(F)F)ccc4n3CCCO)n2)ccc1Cl | 4 | 1 | -19 | -10 | -6 | 23 | x | x
CCOC(=O)c1ccc2nc(NC(=O)C(C)C)sc2c1 | -24 | 1 | -21 | -3 | -14 | 14 | x | x
CCc1cccc(NC(=O)c2ccc(Cn3nc(C)cc3C)o2)c1 | -25 | 4 | -15 | -3 | -14 | 3 | x | x
O=C(Cc1cccs1)N1CCC(c2nc3c(nnn3Cc3ccc(F)cc3)c(=O)[nH]2)CC1 | 5 | 15 | -26 | -4 | -17 | 8 | x | x
O=C(COC(=O)/C=C/c1ccc(Cl)cc1)NCCC1=CCCCC1 | -5 | 0 | -6 | 5 | -12 | 10 | x | x
CC(=O)Nc1ccc(Sc2ncccc2C(=O)Nc2cc(Cl)cc(Cl)c2)cn1 | 33 | 32 | -19 | -2 | -9 | 20 | x | x
Cc1nnc(NC(=O)c2cc3ccccc3o2)s1 | 2 | -5 | -4 | -5 | -4 | 8 | x | x
CC(=O)c1ccc(N2CCN(C(=O)c3ccc4c(=O)[nH]c5c(C(=O)NC6CCCC6)sc(=S)n5c4c3)CC2)cc1 | -20 | 1 | x | -2 | x | x | x | x
COC(=O)c1cc(S(=O)(=O)N2CCCC(C)C2)cn1C (stereo not drawn) | -6 | 0 | -24 | -10 | 8 | 9 | x | x
CCCN(CC(=O)Nc1ccc(Cl)cc1Cl)Cc1cc(=O)n2ccsc2n1 | -12 | 4 | -31 | 17* | -22 | 37 | 24* | 0
CC(C)C(=O)NC(c1cccc([N+](=O)[O-])c1)c1c(O)ccc2ccccc12 (stereo not drawn) | -6 | 8 | -11 | 16* | -17 | 27 | -5 | 1
O=C(NCC(c1ccco1)N1CCCCC1)c1ccc(COc2ccccc2)cc1 (stereo not drawn) | -8 | 2 | -32 | -5 | -11 | 25 | x | x
C=CCn1c(SC2CCOC2=O)nc2sc(C)c(C)c2c1=O (stereo not drawn) | -1 | 11 | -20 | 35* | -10 | -15 | 36* | 0
Cc1noc(C)c1COC(=O)c1cccc(S(=O)(=O)N2CCCCCC2)c1 | 15 | 8 | 13 | 80* | 49* | 22 | 84* | 0
CC(C)(C)C1=C(C#N)C(c2cc3c(cc2Br)OCO3)C(C#N)=C(N)O1 (stereo not drawn) | -7 | 9 | -15 | x | 4 | 18 | -3 | 0
CCCc1nc(NCc2ccccc2)c(C#N)c2c1CCCC2 | 5 | -2 | -12 | 17* | -2 | -2 | 4 | 1
COCOc1cc(O)c(C(=O)/C=C/c2ccccc2)c(OCOC)c1 | -14 | -1 | -39 | 22* | -7 | 18 | 20* | 0
CCn1cnc2cc(NC(=O)c3ccco3)ccc21 | 23 | 6 | -7 | -2 | 7 | 10 | x | x
CCOC(=O)c1[nH]c2ccccc2c1NC(=O)CN(C)C | -12 | 3 | -7 | -5 | 8 | 26 | x | x
COc1ccc(CCNc2ccc(N3C(=O)CC(C)C3=O)cc2[N+](=O)[O-])cc1OC (stereo not drawn) | 50* | 11 | 28 | 59* | 54* | 59 | 104* | -1
COCCCn1c(=O)c2sccc2n2c(CCCC(=O)NCC3CCCO3)nnc12 (stereo not drawn) | -29 | 4 | 5 | 14* | -6 | 13 | 9 | 0
SMILES | TAAR1 antag | TAAR1 agonist | OX1R antag-1 | GalR3 antag | CHO parental Ca | OX1R antag-2 | GalR3 antag conf | HEK-CNG parental
OCc1cc(C(O)CNCCCCCCOCCCCc2ccccc2)ccc1O (stereo not drawn) | -12 | 9 | -17 | 19* | 1 | 18 | 32* | 9.1*
CSc1ncc(Cl)c(C(=O)Nc2cccc(Cl)c2)n1 | 7 | -3 | -25 | -9 | -17 | 2 | x | x
O=c1c(Cl)c(NCCCO)cnn1-c1nc2ccccc2[nH]1 | 13 | -1 | 4 | 15* | -11 | 10 | 4 | 0
COc1ccc(N2CCN(C(CNS(=O)(=O)c3ccccc3)c3ccccc3)CC2)cc1 (stereo not drawn) | -15 | -1 | -32 | 2 | -35 | 2 | x | x
O=C(N/N=C/c1cccc2ccccc12)c1cc2ccccc2o1 | 14 | 0 | x | -5 | x | x | x | x
CCOC(=O)/C(C#N)=C\c1ccc(CC)s1 | -1 | 8 | -10 | -2 | -6 | 23 | x | x
COc1ccc(S(=O)(=O)N/N=C\c2ccc3c(c2)OCO3)c(OC)c1 | -25 | 5 | x | 100* | x | x | 73* | 0
CCCCN(C)C(=O)c1cc2cc([N+](=O)[O-])cc(OC)c2oc1=O | -13 | 0 | -23 | 22* | -6 | 53 | 2 | 0
COc1ccc(C2=Nn3c(nnc3C3CCCCC3)SC2)cc1OC | 6 | 1 | -9 | 49* | -17 | 21 | 48* | 1
COc1ccc(C2SCCN2C(=S)Nc2ccc(F)cc2)cc1 (stereo not drawn) | 10 | 14 | -7 | -4 | -1 | -9 | x | x
Cc1c(O)c(CN2CCCC2)cc2c1oc(=O)c1ccccc12 | 1 | 21 | -22 | -10 | -22 | 23 | x | x
CCOC(=O)C1(Cc2ccc(Cl)cc2)CCN(C(=O)CCc2ccncc2)CC1 | -7 | 4 | -24 | -3 | -28 | 4 | x | x
CCc1ccc(CNCc2ccc(OCC(O)CN(C)Cc3ccccc3)cc2)nc1 (stereo not drawn) | -15 | 3 | -30 | 56* | -23 | 9 | 14* | 15*
CC1CCN(c2ccc3c(c2)S(=O)(=O)c2cccc(C(=O)NCc4ccc(F)cc4)c2C3=O)CC1 | 38 | 22 | -4 | -2 | -14 | 0 | x | x
CCOc1ccccc1NC(=O)c1ccc(NC(=O)c2ccco2)cc1 | 38 | 17 | -12 | x | -22 | 41 | 6 | -1
O=C(NCCCN1CCCCCC1)c1ccc(CS(=O)(=O)Cc2ccccc2F)o1 | -6 | 9 | x | -1 | x | x | x | x
CCCOC(=O)c1ccc(OCC(O)Cn2c(C)nc3ccccc32)cc1 (stereo not drawn) | 54* | 6 | x | 105* | x | x | 123* | 0

Screening data deposited in PubChem BioAssay by The Scripps Research Institute Molecular Screening Center.
